Reference: ChEMBL document CHEMBL4219151, “Piperidinyl Ureas Chemically Control Defective in Cullin Neddylation 1 (DCN1)-Mediated Cullin Neddylation” (J Med Chem, 2018)
Converted amounts (≈) assume the structure as drawn. The source made the active and inactive calls. No cut-off for these calls is given here.

Legend:
[1] = Solubility of the compound at pH 7.4 after 18 hrs by UV-spectroscopy; type: physicochemical; conditions: buffer
Method in brief: (§1)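 Measured in triplicate within at least one experiment; values reported as mean ± standard deviation.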

DCN1-like protein 1 [2] = target: T1, DCN1-like protein 1 (Homo sapiens, UniProt Q96GG9)
DCN1-like protein 1 [3] = target: T1, DCN1-like protein 1; assay: Binding affinity biotinylated human GST-tagged DCN1 by ITC method
BJ = assay: Growth inhibition of human BJ cells; type: cell-based
Method in brief: (§2)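 In vitro monolayer proliferation assay in BJ cells (normal fibroblasts lacking DCN1 amplification) and HCC95 cells (squamous cell carcinoma line carrying DCN1 amplification). EC50 is reported as mean ± standard deviation from at least one experiment run in triplicate. A ">" value means less than 50% growth inhibition at the highest concentration tested.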

[4] = Permeability of the compound at 10 uM by PAMPA; type: ADME; method in brief: as §1
Homo sapiens = organism: Homo sapiens; assay: Inhibition of human RBX1-catalyzed CUL2(CTD) neddylation assessed as reduction in transfer of N-terminal cys-tagged NEDD8 from UBE2M to CUL2-CTD at 12.5 uM measured up to 6 mins by pulse-chase assay
Method in brief: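 In vitro pulse-chase monitoring NEDD8 transfer from UBE2M to the CUL2 C-terminal domain, stimulated by DCN1 together with RBX1. The CUL2 domain stands in for cullins 1-5. The assay is a variation of a previously published pulse-chase format, also run against each of the five DCN family members.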

DCN1-like protein 1 [5] = target: T1, DCN1-like protein 1; assay: Inhibition of human DCN1-mediated cullin neddylation assessed as reduction in transfer of fluorescein-5-maleimide-tagged NEDD8 from N-terminally acetylated human UBE2M to CUL2-CTD measured for 10 sec by pulse-chase assay
[6] = target: T2, DCN1-like protein 3 (Homo sapiens) (UniProt Q8IWE4); assay: Inhibition of human DCN3 stimulated N-terminal cys-tagged NEDD8 transfer from UBE2F to CUL2(CTD)-RBX1 at 10 uM measured up to 2 mins by pulse-chase assay
T2 sequence (whole entry): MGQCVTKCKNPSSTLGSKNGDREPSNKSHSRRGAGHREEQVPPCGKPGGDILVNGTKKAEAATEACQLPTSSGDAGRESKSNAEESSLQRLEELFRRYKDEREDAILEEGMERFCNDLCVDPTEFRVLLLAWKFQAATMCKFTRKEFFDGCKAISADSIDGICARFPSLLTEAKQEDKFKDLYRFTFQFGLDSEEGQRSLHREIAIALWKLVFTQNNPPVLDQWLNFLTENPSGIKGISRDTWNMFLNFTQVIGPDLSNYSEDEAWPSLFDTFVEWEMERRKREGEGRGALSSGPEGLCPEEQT

[7] = target: NEDD8 activating enzyme (Homo sapiens) (UniProt Q8TBC4+Q13564); assay: Inhibition of human NAE1-UBA3 E1 activating enzyme assessed as reduction in CUL3 neddylation by measuring inhibition of UBE2M thiol-ester formation at 50 uM up to 60 mins by pulse-chase assay; type: protein-complex assay
HCC95 = assay: Growth inhibition of human HCC95 cells; type: functional, cell-based; method in brief: as §2
[8] = target: T3, DCN1-like protein 4 (Homo sapiens) (UniProt Q92564); assay: Inhibition of human DCN4-mediated cullin neddylation assessed as reduction in transfer of fluorescein-5-maleimide-tagged NEDD8 from N-terminally acetylated human UBE2M to CUL2-CTD at 50 uM measured for 1 min by pulse-chase assay
T3 sequence (whole entry): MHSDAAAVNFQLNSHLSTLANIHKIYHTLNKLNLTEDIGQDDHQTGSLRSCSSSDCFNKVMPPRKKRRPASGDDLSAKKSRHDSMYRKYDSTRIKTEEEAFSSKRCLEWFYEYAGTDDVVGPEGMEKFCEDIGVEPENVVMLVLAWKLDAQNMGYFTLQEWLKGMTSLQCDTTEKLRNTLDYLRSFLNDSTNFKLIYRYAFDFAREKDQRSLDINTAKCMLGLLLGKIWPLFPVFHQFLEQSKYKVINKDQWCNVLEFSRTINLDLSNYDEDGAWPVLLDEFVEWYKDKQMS

[9] = target: T2, DCN1-like protein 3 (Homo sapiens); assay: Inhibition of human DCN3-mediated cullin neddylation assessed as reduction in transfer of fluorescein-5-maleimide-tagged NEDD8 from N-terminally acetylated human UBE2M to CUL2-CTD at 50 uM measured for 2 mins by pulse-chase assay
[10] = target: DCN1-like protein 2 (Homo sapiens) (UniProt Q6PH85); assay: Inhibition of human DCN2-mediated cullin neddylation assessed as reduction in transfer of fluorescein-5-maleimide-tagged NEDD8 from N-terminally acetylated human UBE2M to CUL2-CTD at 12.5 and 50 uM measured for 10 sec by pulse-chase assay
[11] = target: T4, DCN1-like protein 5 (Homo sapiens) (UniProt Q9BTE7); assay: Inhibition of human DCN5-mediated cullin neddylation assessed as reduction in transfer of fluorescein-5-maleimide-tagged NEDD8 from N-terminally acetylated human UBE2M to CUL2-CTD at 50 uM measured for 1 min by pulse-chase assay
T4 sequence (whole entry): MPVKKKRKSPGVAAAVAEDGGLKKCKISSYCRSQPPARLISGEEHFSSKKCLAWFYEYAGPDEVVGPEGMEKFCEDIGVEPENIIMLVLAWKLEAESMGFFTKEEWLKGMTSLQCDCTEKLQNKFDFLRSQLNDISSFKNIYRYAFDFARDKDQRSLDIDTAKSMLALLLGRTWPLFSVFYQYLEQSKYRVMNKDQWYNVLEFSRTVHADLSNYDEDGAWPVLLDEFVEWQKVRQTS

T1 sequence (Q96GG9 whole entry): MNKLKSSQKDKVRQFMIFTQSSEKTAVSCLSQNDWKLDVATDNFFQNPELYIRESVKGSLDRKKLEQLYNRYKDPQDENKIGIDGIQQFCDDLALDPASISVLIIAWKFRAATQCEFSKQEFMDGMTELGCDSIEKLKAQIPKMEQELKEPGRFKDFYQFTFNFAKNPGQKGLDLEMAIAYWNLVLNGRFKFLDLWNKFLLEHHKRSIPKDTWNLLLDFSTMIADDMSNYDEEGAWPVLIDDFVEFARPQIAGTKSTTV
DCN1-like protein 2 (Homo sapiens), sequence (Q6PH85 whole entry): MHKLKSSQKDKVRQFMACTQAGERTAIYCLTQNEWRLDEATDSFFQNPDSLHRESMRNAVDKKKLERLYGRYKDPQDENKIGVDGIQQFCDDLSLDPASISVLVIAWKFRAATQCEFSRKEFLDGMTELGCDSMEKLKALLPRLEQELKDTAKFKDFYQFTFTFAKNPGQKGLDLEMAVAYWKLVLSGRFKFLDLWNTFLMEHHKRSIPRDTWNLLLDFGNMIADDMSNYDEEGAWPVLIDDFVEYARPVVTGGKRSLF

CCCCN1CCC(N(Cc2ccccc2)C(=O)Nc2cccc(C(F)(F)F)c2)CC1
solubility at 18 h [1]: 70 µM (≈ 30.3 µg/mL) | IC50 (DCN1-like protein 1 [2]): 260 nM | Kd (DCN1-like protein 1 [3]): 700 nM | EC50 (BJ): > 40000 nM | Papp at 10 µM ([4]; PAMPA, read-out: permeability): > 2200 ×10⁻⁶ cm/s | inhibition (Homo sapiens): inactive | EC50 (DCN1-like protein 1 [5]): 140 nM | inhibition [6]: inactive | inhibition [7]: inactive | EC50 (HCC95): > 40000 nM

CCCC(C)N1CCC(N(Cc2ccccc2)C(=O)Nc2cccc(C(F)(F)F)c2)CC1 (centres undefined)
solubility at 18 h [1]: 57 µM (≈ 25.5 µg/mL) | IC50 (DCN1-like protein 1 [2]): 62 nM | Kd (DCN1-like protein 1 [3]): 140 nM | EC50 (BJ): > 40000 nM | inhibition [8]: inactive | inhibition [9]: inactive | inhibition [10]: Active | permeability ([4]; pampa, 10 µM): 1400 ×10⁻⁶ cm/s | inhibition [11]: inactive | inhibition (Homo sapiens): inactive | EC50 (DCN1-like protein 1 [5]): 79 nM | inhibition [6]: inactive | inhibition [7]: inactive | EC50 (HCC95): 47000 nM
